High-throughput results deposited in PubChem by The Scripps Research Institute Molecular Screening Center.
TAAR1 antag = human TAAR1 antagonists, primary screen, Fluo-8 calcium fluorescence, CHO RD-HGA16 cells; Trace amine-associated receptor 1 (Homo sapiens), Q96RJ0; antagonist; inhibition, % at 3 µM; actives 1.5% (n = 360,000);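 active = inhibition above a per-plate cutoff, the mean inhibition of test compounds on that plate plus 3 SD, cut at about 49% in these data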
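System: CHO RD-HGA16 cells bearing hTAAR1. Reagent: EC80 β-phenethylamine stimulus. Schedule: seeding 17-24 h prior, 75-min 37 °C, 30-min RT dye loading. Signal: Fluo-8 intracellular calcium dye fluorescence, real-time kinetic reads. Read-out: % inhibition from peak post-agonist over basal fluorescence ratio. Benchmarks: vehicle wells and EC80 agonist wells. Replicates: n of 1.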
CHO parental Ca = ATP-evoked calcium signal inhibitors, parental CHO, primary screen, counter-screen for OX1R antagonist project, cell-based, fluorescence, Fluo-8 calcium dye; parental CHO-K1, ATP-induced calcium, Fluo-8 fluorescence; inhibition, % at 5.6 µM; actives 0.63% (n = 330,000);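 active = inhibition above that plate's mean sample inhibition plus 3 SD, cut at about 26% in these data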
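Measured by: calcium-sensitive Fluo-8 fluorescence / Test system: CHO parental line / Controls: ATP-challenged DMSO wells low, unchallenged DMSO wells high / Measure: % inhibition / Compound: single nominal dose of 5.6 µM per compound / Replicates: single well per compound, no replicates / Reagent: ATP as calcium-mobilizing challenge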
GPR7 antag = GPR7 receptor antagonists, primary screen, cell-based, fluorescence, single concentration. GPR7-expressing cells, fluorescence antagonist assay. actives 1.1% (n = 290,000). Neuropeptides B/W receptor type 1 (Homo sapiens), P48145. inhibition, % at 4.4 µM; in the data active = inhibition above about 16%, passing the limit was not always enough;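 note: cells stimulated with the agonist NPW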
Target sequence (P48145 whole entry, looked up): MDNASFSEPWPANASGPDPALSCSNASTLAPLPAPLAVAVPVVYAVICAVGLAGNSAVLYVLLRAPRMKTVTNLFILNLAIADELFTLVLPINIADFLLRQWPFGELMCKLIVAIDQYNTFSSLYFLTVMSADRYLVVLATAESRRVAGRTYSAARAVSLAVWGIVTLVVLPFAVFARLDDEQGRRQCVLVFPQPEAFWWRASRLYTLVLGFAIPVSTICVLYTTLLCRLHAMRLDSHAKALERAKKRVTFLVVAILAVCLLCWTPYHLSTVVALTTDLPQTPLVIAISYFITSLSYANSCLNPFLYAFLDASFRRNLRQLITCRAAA
TAAR1 agonist = human TAAR1 agonists, primary screen, Fluo-8 calcium fluorescence, CHO RD-HGA16 cells. Trace amine-associated receptor 1 (Homo sapiens), Q96RJ0. vehicle wells 0%, saturating PEA agonist 100%. activation, % at 3 µM. actives 0.99% (n = 360,000);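 active = activation above the mean activation of all test compounds in the run plus 3 SD, cut at about 38% in these data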
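System: CHO-derived RD-HGA16 cells with stable Gα16 and human TAAR1 / Times: 17-24 h plating, Fluo-8 75 min 37 °C, 30 min RT / Technique: calcium-sensitive Fluo-8 signal, excitation 470-495, emission 515-575 nm / Measure: % activation relative to PEA EC100 response / Benchmarks: DMSO and PEA EC100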
OX1R antag-1 = antagonists of human orexin 1 receptor (OX1R) | Orexin/Hypocretin receptor type 1 (Homo sapiens), O43613 | OX1R-expressing cells, FRET antagonist read-out | inhibition, % at 6.6 µM | actives 1.8% (n = 330,000); in the data active = inhibition mostly above about 38%, no sharp cut-off; inactive = mostly below about 40%
Target sequence (O43613 whole entry, looked up): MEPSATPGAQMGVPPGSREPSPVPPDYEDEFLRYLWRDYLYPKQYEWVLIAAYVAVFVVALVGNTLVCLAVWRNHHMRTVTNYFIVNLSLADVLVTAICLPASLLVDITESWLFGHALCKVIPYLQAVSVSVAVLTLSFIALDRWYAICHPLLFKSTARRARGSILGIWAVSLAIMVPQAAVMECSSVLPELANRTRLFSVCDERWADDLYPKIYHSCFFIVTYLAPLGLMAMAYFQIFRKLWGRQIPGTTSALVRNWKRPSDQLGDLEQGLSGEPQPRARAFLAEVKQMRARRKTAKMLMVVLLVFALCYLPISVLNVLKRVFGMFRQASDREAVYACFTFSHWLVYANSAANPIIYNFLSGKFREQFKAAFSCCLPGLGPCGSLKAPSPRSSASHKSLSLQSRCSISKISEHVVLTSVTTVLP
OX1R antag-2 = OX1R (HCRTR1) antagonists, primary screen, fluorescence, CHO/OX1R cells, Fluo-8 calcium, orexin A | Fluo-8 calcium fluorescence | Orexin/Hypocretin receptor type 1 (Homo sapiens), O43613 | AID 434989, 2010 | actives 0.43% (n = 330,000) | inhibition, % at 5 µM;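 active = inhibition above its plate's threshold, mean inhibition of all tested compounds on the plate plus 3 SD, cut at about 37% in these data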
GPR7 antag cf = GPR7 receptor antagonists, confirmation, cell-based, fluorescence, single concentration. shares compounds with GPR7 antag. GPR7-expressing cells, calcium fluorescence antagonist mode. inhibition, % at 4.4 µM. actives 52% (n = 2,400). AID 1952, 2009; in the data active = inhibition above about 24%;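 note: stimulated with the GPR7 agonist NPW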
MCHR1 antag = MCHR1 antagonists in cells, counter-screen for GPR7 antagonist project, cell-based, fluorescence, human; inhibition, % at 4.4 µM; shares compounds with GPR7 antag; AID 2148, 2009; MCHR1-expressing cells, fluorescence antagonist assay; actives 62% (n = 2,400); in the data active = inhibition above about 22%
OX1R Fluo8 conf = OX1R (HCRTR1) antagonists, confirmation, fluorescence, CHO/OX1R cells, Fluo-8 calcium, orexin A; shares compounds with OX1R antag-2; orexin A calcium Fluo-8 fluorescence; inhibition, % at 5 µM; actives 38% (n = 1,100); in the data active = inhibition above about 29%
CHO Ca triplic = ATP-evoked calcium inhibition in parental CHO, counter-screen for OX1R antagonist project, cell-based, fluorescence, CHO-K1, triplicate; shares compounds with OX1R antag-2; AID 492965, 2010; inhibition, % at 5.6 µM; ATP-induced calcium, Fluo-8 fluorescence; actives 9.3% (n = 1,100);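 active = inhibition above a per-plate limit, the mean inhibition of that plate's test compounds plus 3 SD, cut at about 25% in these data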
TAAR1 ag conf = human TAAR1 agonists, retest of hits, confirmation, Fluo-8 calcium fluorescence, CHO RD-HGA16 cells; shares compounds with TAAR1 agonist; scaled: DMSO 0%, maximal phenethylamine 100%; activation, % at 3 µM; actives 82% (n = 2,400);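 active = activation above a cutoff set at the run's mean compound activation plus 3 SD, cut at about 39% in these data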
Ga16 nonsel ag = nonselective calcium mobilization agonists, CHO-Ga16 cells, counter-screen for hTAAR1 agonist project, cell-based, fluorescence, CHO-Ga16 parental line; shares compounds with TAAR1 agonist; Fluo-8 calcium fluorescence; normalized to maximal ATP response, DMSO zero; activation, % at 3 µM; actives 50% (n = 2,400);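 active = activation above the run cutoff, the mean activation over all tested wells plus 3 SD, cut at about 12% in these data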
TAAR1 desensitize = TAAR1 desensitization by agonist hits, confirmation, counter-screen for TAAR1 agonist project, cell-based, fluorescence, tachyphylaxis; actives 46% (n = 2,400); AID 651951, 2012; inhibition, % at 3 µM; shares compounds with TAAR1 agonist; CHO RD-HGA16 hTAAR1, Fluo-8 calcium, beta-PEA response inhibition;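 active = inhibition above the run cutoff, the mean inhibition of all test compounds plus 3 SD, cut at about 49% in these data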;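 note: beta-PEA stimulus applied at its EC80; loss of beta-PEA calcium signal after compound pretreatment read as receptor desensitization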
Ga16 nonsel ant = inhibition of ATP-evoked calcium response in CHO-Ga16 cells, counter-screen for TAAR1 agonist project, cell-based, fluorescence; shares compounds with TAAR1 agonist; CHO-Ga16 ATP-induced calcium, Fluo-8 fluorescence; inhibition, % at 3 µM; actives 39% (n = 2,400); AID 651952, 2012;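 active = inhibition above the plate's mean compound inhibition plus 3 SD, computed per plate, cut at about 22% in these data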
Of the large screens only hits and unclear results are named; the others gave an inactive call (follow-up assays come after a bar, where shown). Sampled rows, rich in hits. Any-hit rate of the full collection: about 4.6%.

Cc1cccc2c1cnn2C(=O)CCC(=O)NCc1ccc(F)cc1	OX1R antag-2 49.7 | OX1R Fluo8 conf inactive | CHO Ca triplic inactive
CCOC(=O)C1=C(COC(=O)/C=C/c2ccc(OC)cc2)NC(=O)NC1C (configuration not stated)	none (no result: CHO parental Ca, GPR7 antag, OX1R antag-1, OX1R antag-2)
COc1ccc(C2NC3=C(CCC3)C3(C#N)C4(N=C(N)C23C#N)OCCO4)cc1 (configuration not stated)	none | OX1R Fluo8 conf inactive | CHO Ca triplic inactive
COCCn1c(=N)c(C(=O)NCCc2ccc(OC)cc2)cc2c(=O)n3cccc(C)c3nc21	none
COc1ccc(CNCCC(c2ccccc2)c2ccc3c(c2)OCO3)cc1 (configuration not stated)	GPR7 antag 40.7, TAAR1 agonist 59.5 | GPR7 antag cf 45.8 | MCHR1 antag 64.2 | TAAR1 ag conf 57.6 | Ga16 nonsel ag 30.3 | TAAR1 desensitize 61.7 | Ga16 nonsel ant 36.8
O=C(NCc1cc(C(F)(F)F)ccc1Cl)c1cccc2c1C(=O)c1ccc(N3CCCCC3)cc1S2(=O)=O	none (no result: GPR7 antag)
COc1cccc(NS(=O)(=O)c2ccc3c(c2)CCN3C(C)=O)c1	none
CCOC(=O)/C=c1\s/c(=C\c2ccc3c(c2)OCCO3)c(=O)n1CC(=O)NCC1CCCO1 (configuration not stated)	OX1R antag-2 103.3 | OX1R Fluo8 conf inactive | CHO Ca triplic inactive
COC(=O)C(Cc1ccccc1)NC(=O)CCc1c[nH]c2ccccc12 (configuration not stated)	none | OX1R Fluo8 conf 37.4 | CHO Ca triplic inactive
CCC(CC)C(=O)N(C)c1c(C)nc2c(OCc3cccc(OC)c3)cccn12	none (no result: CHO parental Ca, GPR7 antag, OX1R antag-1, OX1R antag-2)
Cc1nc2ccc(NS(=O)(=O)c3c(F)cc(F)cc3Br)cc2s1	none (no result: GPR7 antag) | OX1R Fluo8 conf inactive | CHO Ca triplic inactive
CCOC(=O)C1=CC[C@@H](c2ccccc2Cl)N(S(=O)(=O)c2ccc(C)cc2)[C@H]1C(=O)OCC	OX1R antag-2 60.0 (no result: GPR7 antag) | OX1R Fluo8 conf inactive | CHO Ca triplic inactive
O=C(COC(=O)[C@H](Cc1c[nH]c2ccccc12)NC(=O)c1cccs1)NCc1ccccc1	none | OX1R Fluo8 conf inactive | CHO Ca triplic inactive
COc1ccccc1OCCNc1cc(N2CCCCC2)ccc1[N+](=O)[O-]	none
Cc1ccc(O)c(NC(=S)NC(=O)Cc2ccc(Cl)cc2)c1	TAAR1 antag 105.6, CHO parental Ca 99.3, GPR7 antag 99.0, TAAR1 agonist 155.3, OX1R antag-2 107.2 | GPR7 antag cf 99.5 | MCHR1 antag 106.5 | TAAR1 ag conf 140.1 | Ga16 nonsel ag 117.2 | TAAR1 desensitize 106.2 | Ga16 nonsel ant 101.7
O=S(=O)(NCc1ccccc1)c1ccc(S(=O)(=O)N(Cc2ccccn2)C2CCCC2)cc1	OX1R antag-2 50.2 | OX1R Fluo8 conf inactive | CHO Ca triplic inactive
CC1(C(=O)NCc2ccc3c(c2)OCO3)CCN1Cc1csc2ccccc12 (configuration not stated)	none (no result: CHO parental Ca, GPR7 antag, OX1R antag-1, OX1R antag-2)
COc1ccc(C(=O)N(C)CCOc2ccc(Cl)cc2)cc1S(=O)(=O)N1CCCC1	none (no result: CHO parental Ca, GPR7 antag, OX1R antag-1, OX1R antag-2)
CC(C)CC(N)c1csc(Nc2ncccn2)n1 (configuration not stated)	none (no result: CHO parental Ca, GPR7 antag, OX1R antag-1, OX1R antag-2)
O=C(COC(=O)CCc1c[nH]c2ccccc12)NCCc1ccccc1	none (no result: GPR7 antag)
CCCCCNCC(=O)Nc1cccc(C(=O)Nc2cccc(C(F)(F)F)c2)c1	TAAR1 antag 49.7, GPR7 antag 25.0, TAAR1 agonist 72.3 | GPR7 antag cf 50.2 | MCHR1 antag 81.2 | TAAR1 ag conf 75.8 | Ga16 nonsel ag 46.5 | TAAR1 desensitize 56.3 | Ga16 nonsel ant 45.9
O=C(CCS(=O)(=O)c1cccc2nonc12)N1CC(=O)N(CCc2ccccc2)C(=O)C1	none
CCC(c1nnnn1C(C)(C)C)N1CCN(C2CCCC2)CC1 (configuration not stated)	none
CC(=O)NC(NC(=S)Nc1ccc(N=Nc2ccccc2)cc1)C(Cl)(Cl)Cl (configuration not stated)	none | OX1R Fluo8 conf 41.3 | CHO Ca triplic inactive
Cc1noc(C)c1C(=O)Nc1nc2ccccc2s1	none (no result: CHO parental Ca, GPR7 antag, OX1R antag-1, OX1R antag-2)
